Measured values from the EternaBench riboswitch data.

Tested on: MS2 coat protein
Assay: apparent Kd, MS2 coat protein; higher = weaker binding; RNA-MaP array; FMN 200 µM where present
Outline: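 On Illumina sequencing-chip clusters, designs were transcribed by stalled E. coli RNA polymerase and titrated with SNAP-549-labelled MS2 coat protein (0.7 or 1.5 nM, doubling to 3 µM), without and then with constant ligand, in 100 mM Tris-HCl pH 7.5, 80 mM KCl, 4 mM MgCl2, BSA, DTT, yeast tRNA and Tween-20. Apparent Kd is the median of filtered per-cluster curve fits to green signal normalised to red-channel RNA signal and control-cluster median Fmax.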

[1] = designed as: ON switch for flavin mononucleotide, no ligand
[2] = ligand present: flavin mononucleotide, designed as: ON switch for flavin mononucleotide
[3] = designed as: OFF switch for flavin mononucleotide, no ligand
[4] = ligand present: flavin mononucleotide, designed as: OFF switch for flavin mononucleotide

| Sequence | apparent Kd [1] | apparent Kd [2] | apparent Kd [3] | apparent Kd [4] |
| --- | --- | --- | --- | --- |
| AAAAAACAUGAGGAUCACCCAUGUCUUCGGACGUGAGGAUAUGUACAGACUUCGGUCUGUACAGAAGGCACGUCAA | 31.3 nM | 19.2 nM |  |  |
| CGCAGACAUUGGACCUGGUAACAUGAGGAUCACCCAUGUAUCAGAAGGUACUUAUAGAGAUUAAGUAAGGAUAUGAAGUUUGUG | 5.34 nM | 6.55 nM |  |  |
| GAGGAGCAAGGAUAUACGAGGAUAUGGAAGGUUGGAGAGUGACAUGAGGAUCACCCAUGUAGAAGGUGCGAGGG |  |  | 53.7 nM | 49.2 nM |
| GGAUAGGACAGAGGAUAUUCGUGCUAGAGAUACUAGCAAAAUUUCCUCACAUGAGGAUCACCCAUGUAGAAGGCUGUCCUAUCG |  |  | 5.37 nM | 10.3 nM |
| ACAUGCAUAGCGAUAUGAUCGAAAAGUCAUGUCGCAAAAUUUAGAAGGACAUGAGGAUCACCCAUGUAGGAUAUGGGAGCAUGA | 57.9 nM | 13.2 nM |  |  |
| UCACGGGUUUGAGGAUAUAUUAUUAUUAUUUAAAUAGAAGGCAAAGAAAUUGUUAUUUCACUAUACAUGAGGAUCACCCAUGUU |  |  | 25.4 nM | 23.4 nM |
| GCUCAUAUCACAGGAUAUGGCCAGCAAAUUUGGCCAGAAGGGUGAUUCAUAUUAAAAUCACAUGAGGAUCACCCAUGUACGGCA | 166 nM | 321 nM |  |  |
| UGUUGUAUUACAGGAUAUCUAUUAGUUUUUUUUAGAGAAGGGUAUUCACAUGAGGAUCACCCAUGUAUAUACGAGGAAGUUGUG | 50.2 nM | 51.7 nM |  |  |
| UGAGUCUGCUGAGGAUAUUGCUCGUGCGUACAUGAGGAUCACCCAUGUGUCUUGAUCCUCUUCUGCAAGAAGGCAGCUCUCUCU |  |  | 775 nM | 444 nM |
| CCGGCUUACUAGGAUAUAGGAGUCGAUAGACACCUAGAAGGAGUAACAUGAGGAUCACCCAUGUGUCCUACCGG |  |  | 22.1 nM | 86 nM |
| UGUUGUUGAUAGGAUAUACUUGUAGGAGUUGUAGUAGAAGGAUCUACAUGAGGAUCACCCAUGUAGGAGUGAGU |  |  | 17.5 nM | 17.2 nM |
| GGUACCAUCACAGGAUAUGCUAUCCUUUGGGUAGCAGAAGGGUGAUAACAUGAGGAUCACCCAUGUGGUACCGGGCGUGAGCCC | 1030 nM | 197 nM |  |  |
| CAGCAAAAGUAGAAGGCAGUACUGAUUCAGUACUGAGGAUAUACAUGAGGAUCACCCAUGUCUUCCAGCUGAAUAAUAAAAUAA |  |  | 6.14 nM | 45.5 nM |
| CUUGGUACUCGAGGAUAUCACAUGAACUACCGAACAUGAGGAUCACCCAUGUGAGAAGGCGAGUUCUGUCCGAUAAAAUUACUC |  |  | 6.68 nM | 11 nM |
| ACAAAUGGAGGAUAUACAUGAGGAUCACCCAUGUAUAUCCUACAUAUGUGAUUUUUAUGUAGAAGGCCAUUUGA |  |  | 12.8 nM | 13.4 nM |
| GGAGCAGGGUCAGGAUAUGUAGGUAGACGGCAAAUAGAAGGGACAUGAGGAUCACCCAUGUAACAUUAAAAUGAAGCAAGGGAG |  |  | 66.4 nM | 71.5 nM |
| CGGAACAUGAGGAUCACCCAUGUAGCUACUUAAAGGUGCUACAGAAGGGACAUUGCGCGUCAUGGUCAGGAUAUGUAGGGCGGA | 148 nM | 62.4 nM |  |  |
| CGAUAGGACAGAGGAUAUGCCGAUAGGAUCUACUAUCGAAGAAUCCUCACAUGAGGAUCACCCAUGUAGAAGGCUGUCCUAUCU |  |  | 7.9 nM | 38.1 nM |
| GCGUUGAACGAGAAGGCCAAUACAUGAGGAUCACCCAUGUAGUGAAGUAUUGGAGGAUAUCGAUCGUCGUCUCAUGAGCAACGC |  |  | 8.88 nM | 25.3 nM |
| ACGAAACAUGAGGAUCACCCAUGUGAGGAUAUGUAAAUAGUAAACAAAUAAGAAAUAAACAGAAGGCACACAGG |  |  | 32.9 nM | 67 nM |
| GUUUGACAUGAGGAUCACCCAUGUGAGGAUAUCGGCUGGUACGUGUUGGCUGGCAUCUCGAGAAGGCACAUAGG |  |  | 134 nM | 60.5 nM |
| AAACGGGCAGGAUAUGCGUACUCACGGGAAAACUGAAUGGUACAUGAGGAUCACCCAUGUAGAAGGGCUUAAAA |  |  | 53.5 nM | 46.1 nM |
| GUUUUCGCAUGAGGAUAUGCUCGCAUUUCAAGAGCAGAAGGUAUGUCUAUAGACAUGAGGAUCACCCAUGUAUCUAACUUUGAA | 352 nM | 65 nM |  |  |
| AACCUAUUACAGAAGGCCAGCUACAUGAGGAUCACCCAUGUCGAGUCAUGGAGGAUAUGUAGUAAUUUACUCACAAAUAAGUGC | 33.6 nM | 5.16 nM |  |  |
| ACAUGAGGAUCACCCAUGUAAAAUGAAGAAGGUAUAUACUUGAGGAUCACCCAUGUACAUGGGAGUAAGGAUAUUCUAAUAAUU | 13.2 nM | 11.3 nM |  |  |
| AACAGUAGAGGAUAUACAUGAGGAUCACCCAUGUGAUUAUUACGUGGCGUACCACGAAGUAGAAGGCUACUGGA |  |  | 61 nM | 203 nM |
| GGAUAGGACAGAGGAUAUACGUGCUAAAGAUACUAGCAAAAUUUCCUCACAUGAGGAUCACCCAUGUAGAAGGCUGUCCUAUCG |  |  | 17.8 nM | 466 nM |
| CCAUGGAAUGUAGGAUAUGACUGACAAAGUCAGUUAGAAGGACAUGAGGAUCACCCAUGUAGGAAACAACCACAUAAACCAUGG |  |  | 7.62 nM | 6.97 nM |
